These results are taken from ChEMBL document CHEMBL1137111, “Application of multi-component reactions to antimalarial drug discovery. Part 1: Parallel synthesis and antiplasmodial activity of new 4-aminoquinoline Ugi adducts” (Bioorg Med Chem Lett, 2004).

Format in all cases: functional, organism-based
The subject of experiment [1] is Plasmodium falciparum. Kind of experiment: Antimalarial activity against chloroquine-sensitive Plasmodium falciparum D10.
The subject of experiment [2] is Plasmodium falciparum. Description: Antimalarial activity against chloroquine-resistant Plasmodium falciparum W2. In short, it runs like this: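 W2 parasites in RPMI-1640 with 10% human serum, synchronized with 5% D-sorbitol. From ring stage, exposed 48 h to a concentration series added from DMSO stocks (≤0.1% DMSO; controls 0.1% DMSO). Fixed 48 h in 1% formaldehyde/PBS pH 7.4 at room temperature, stained with 1 nM YOYO-1, and parasitemia read by flow cytometry. IC50 from % control parasitemia by nonlinear regression, duplicate experiments.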

The subject of experiment [3] is Plasmodium falciparum. Kind of experiment: Antimalarial activity against chloroquine-resistant Plasmodium falciparum K1.

For `O=C(CN(CCNc1ccnc2cc(Cl)ccc12)C(=O)c1cnccn1)NC1CCCCC1`, the IC50 with Plasmodium falciparum [1] was 0.79 µM; in the experiment on Plasmodium falciparum [2] it was over 10 µM; in the experiment on Plasmodium falciparum [3] it was 1.35 µM.

In the case of `CC(C)(C)NC(=O)CN(CCNc1ccnc2cc(Cl)ccc12)C(=O)c1cnccn1`, the IC50 in the experiment with Plasmodium falciparum [1] is 0.71 µM; in the experiment on Plasmodium falciparum [2], 1.19 µM; with Plasmodium falciparum [3] it was 1.13 µM.

In the case of `O=C(CN(CCCNc1ccnc2cc(Cl)ccc12)C(=O)c1cnccn1)NC1CCCCC1`, the IC50 was found to be 0.24 µM in the experiment with Plasmodium falciparum [1], 0.87 µM with Plasmodium falciparum [2] and 0.52 µM with Plasmodium falciparum [3].

In the case of `CC(C)(C)NC(=O)CN(CCCNc1ccnc2cc(Cl)ccc12)C(=O)c1ccncc1`, the concentration for half-maximal inhibition (IC50) in the experiment on Plasmodium falciparum [1] is over 20 µM; in the experiment with Plasmodium falciparum [2], 3.8 µM; in the experiment on Plasmodium falciparum [3], 18.2 µM.

In the case of `O=C(CN(CCNc1ccnc2cc(Cl)ccc12)C(=O)c1ccncc1)NC1CCCCC1`, the results for the IC50 in the experiment with Plasmodium falciparum [1], in the experiment with Plasmodium falciparum [2] and in the experiment on Plasmodium falciparum [3] were 0.54 µM, 0.61 µM and 0.53 µM, respectively.

`CC(C)(C)NC(=O)CN(CCNc1ccnc2cc(Cl)ccc12)C(=O)c1ccncc1`: the half-inhibitory concentration (IC50) in the experiment on Plasmodium falciparum [1] stood at 1.06 µM; in the experiment with Plasmodium falciparum [2] it was 0.99 µM; with Plasmodium falciparum [3] it was 1.1 µM.

Consider `O=C(CN(CCCNc1ccnc2cc(Cl)ccc12)C(=O)c1ccc(O)cc1O)NC1CCCCC1`, for which the IC50 worked out at 1.67 µM in the experiment on Plasmodium falciparum [1], 5.93 µM in the experiment with Plasmodium falciparum [2] and 3.82 µM in the experiment on Plasmodium falciparum [3].

As for `O=C(CN(CCCNc1ccnc2cc(Cl)ccc12)C(=O)c1ccncc1)NC1CCCCC1`, the results for the IC50 in the experiment on Plasmodium falciparum [1], with Plasmodium falciparum [2] and in the experiment on Plasmodium falciparum [3] were 0.23 µM, 1.56 µM and 0.07 µM, respectively.

For the compound `CC(C)(C)NC(=O)CN(CCCNc1ccnc2cc(Cl)ccc12)C(=O)c1cnccn1`, the IC50 came to 1.37 µM in the experiment on Plasmodium falciparum [1], 1.65 µM with Plasmodium falciparum [2] and 2.29 µM with Plasmodium falciparum [3].

What is called IC50 is the concentration needed to halve the response being measured.
